A selection: hits, their analogues and other compounds. The true share with any hit is near 1.9%.
PP5 inh = blocks human protein phosphatase 5 activity; P53041; purified PP5c, OMFP substrate fluorescence; inhibition, % at 6.7 µM; 320,000 tested, 0.18% active; AID 1987;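 active = inhibition above the campaign's mean inhibition across all tested compounds plus 3 SD, cut at about 9.5% in these data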;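 also: 0% = DMSO only and 100% = 100 µM cantharidin control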
Target sequence (P53041 whole entry, looked up): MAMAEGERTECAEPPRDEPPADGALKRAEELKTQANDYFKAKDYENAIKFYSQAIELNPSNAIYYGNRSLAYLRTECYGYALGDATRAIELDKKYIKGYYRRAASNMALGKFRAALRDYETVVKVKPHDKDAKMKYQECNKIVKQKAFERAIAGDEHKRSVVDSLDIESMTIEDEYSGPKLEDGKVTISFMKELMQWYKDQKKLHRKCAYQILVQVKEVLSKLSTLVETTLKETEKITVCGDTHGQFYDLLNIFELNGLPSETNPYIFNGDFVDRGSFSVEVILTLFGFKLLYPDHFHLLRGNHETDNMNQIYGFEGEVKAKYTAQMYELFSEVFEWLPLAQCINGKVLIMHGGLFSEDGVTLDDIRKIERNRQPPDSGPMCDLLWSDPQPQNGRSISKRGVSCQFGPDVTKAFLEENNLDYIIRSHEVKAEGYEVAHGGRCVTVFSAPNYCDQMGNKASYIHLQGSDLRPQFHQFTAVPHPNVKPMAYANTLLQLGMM
STEP block = inhibitors of human striatal-enriched phosphatase STEP; 360,000 tested, 0.25% active; inhibition, % at 20 µM; AID 588621; recombinant STEP, OMFP fluorogenic substrate, fluorescence;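 active = inhibition at 20 µM, scaled per plate between control wells, above about 37%, limit read from the data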;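 also: 0% = DMSO with enzyme and substrate and 100% = substrate only without enzyme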
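Material: STEP (striatal-enriched tyrosine phosphatase) enzyme, cell-free; Compound dosing: 20 µM single dose in 1% DMSO; Technique: fluorescence read at 480 nm ex / 540 nm em; Times: reaction 20 min, ambient temperature; Medium: 50 mM Bis-Tris pH 6.0 with 2.5 mM DTT and 0.005% Tween 20; Also added: OMFP at 25 µM.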
LMPTP block = LMPTP (human) inhibition; P24666; recombinant LMPTP-A, OMFP fluorogenic substrate, fluorescence intensity; inhibition, % at 20 µM; 360,000 tested, 0.22% active; AID 651560;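 active = compounds that cut the enzyme signal by at least half of the control window in the single-dose screen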;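 also: plate controls were DMSO wells with enzyme plus substrate for no effect and substrate without enzyme for full effect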
Target sequence (P24666 whole entry, looked up): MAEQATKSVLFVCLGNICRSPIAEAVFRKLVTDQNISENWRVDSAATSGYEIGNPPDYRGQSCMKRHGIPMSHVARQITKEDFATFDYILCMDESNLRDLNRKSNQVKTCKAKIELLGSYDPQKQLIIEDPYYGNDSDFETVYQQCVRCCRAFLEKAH
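Assay system: LMPTP-A enzyme. Input: 0.625 nM LMPTP-A final. Probe or stimulus: 400 µM OMFP. Compound dosing: single 20 µM dose. Schedule: 50 min dark incubation at room temperature. Detection: fluorescence intensity of OMFP turnover product. Read-out: percent inhibition versus substrate-only and uninhibited controls. Benchmarks: no-enzyme low control, uninhibited high control.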
Scp-1 inhibitor = blocks human Scp-1 phosphatase activity | 340,000 tested, 0.88% active | Recombinant Scp1, phosphopeptide, malachite green phosphate absorbance | inhibition, % at 20 µM | Q9GZU7;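 active = inhibition above about 50% at 20 µM, limit read from the data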;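 also: plate controls were DMSO wells with enzyme for no effect and wells lacking enzyme for full effect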
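Test system: SCP-1 phosphatase catalytic domain, residues 76-261 | Compound dosing: One concentration, 20 µM, with 1.0% DMSO | Schedule: 45 min room-temperature reaction, 5 min colour, 30 min stabiliser | Detection: Absorbance at 630 nm | Read-out basis: % inhibition of SCP-1 phosphate liberation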
PP1 counter = PP1-alpha (human) inhibition in PP5 counter-screen | AID 2235 | P62136 | purified PP1alpha, OMFP fluorescence | 320,000 tested, 0.9% active | inhibition, % at 6.7 µM;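 active = inhibition above the mean inhibition of all tested compounds plus 3 SD, computed separately for each screening campaign, cut at about 15% in these data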
An asterisk follows results filed as active; x = not tested or not shown.

SMILES | PP5 inh | STEP block | LMPTP block | Scp-1 inhibitor | PP1 counter
O=C(O)c1ccc(COc2ccccc2/C=C2\NC(=O)N(Cc3ccccc3)C2=O)cc1 | 3 | -3 | 0 | 34 | 2
COc1cc(/C=C2/C(=O)c3cccc([N+](=O)[O-])c3C2=O)c(Br)cc1O | 3 | 4 | 3 | 69* | 1
COc1ccccc1-c1nnc(NC(=O)c2ccc(S(=O)(=O)N(C)CC3CCCO3)cc2)o1 (stereo not drawn) | 3 | 0 | 1 | -10 | 17*
CC(=O)C1=C(O)C(=O)N(c2ccc(O)cc2)C1c1ccc(F)cc1 (stereo not drawn) | 3 | 0 | -2 | -1 | 2
CCN(CC)S(=O)(=O)c1cc(C(=O)OCC(=O)NC2CCCc3ccccc32)ccc1C (stereo not drawn) | -1 | 0 | 1 | -4 | 4
O=C(COc1cccc(Cl)c1)NNC(=S)Nc1ccccc1 | -2 | 0 | -1 | -12 | -2
NNc1nc2c(Cl)ccc(Cl)c2s1 | 0 | 33 | 85* | -2 | 2
O=C(Nc1nnc(-c2ccccn2)o1)c1cccc(Br)c1 | 1 | 1 | -1 | -8 | 15*
CCOc1ncccc1C(=O)Nc1ccc(S(=O)(=O)NC2=NCCCCC2)cc1 | -1 | -2 | -1 | -7 | 0
CN(C)c1ccc(C=c2c3ccccc3n3c2c2c([n+]3C)CCCC2)cc1 | x | 5 | 53* | 7 | x
CCOc1ccc(NC(=O)c2c[nH]n3c(=O)cc(C4CCN(C(=O)OC(C)(C)C)CC4)nc23)cc1 | 4 | 3 | 2 | -8 | 16*
CCC1(c2ccc(F)cc2)NC(=O)NC1=O (stereo not drawn) | 0 | -3 | -2 | -2 | -4
Cc1ccc(S(=O)(=O)NCCC(=O)NC2CCCCC2C)cc1 (stereo not drawn) | -2 | 3 | -1 | -7 | -5
O=C(COc1ccccc1Cl)NC(=O)NC1CCCC1 | 3 | -2 | 0 | -3 | -3
COc1ccc(N2CCN(C(=O)C(Cc3ccccc3)n3cccc3)CC2)cc1 (stereo not drawn) | 2 | 0 | -1 | -1 | 0
COc1ccccc1N1CCN(C(=O)CSc2nc3ccccc3[nH]2)CC1 | 4 | -1 | 1 | 2 | 17*
Cc1noc(C)c1S(=O)(=O)Nc1ccc2c(c1)C(=O)N([C@H](C)CO)C[C@H](C)[C@@H](CN(C)C(=O)NC(C)C)O2 | x | 1 | -3 | 85* | x
O=C(CSc1ncn[nH]1)Nc1cccc2ccccc12 | -1 | -2 | -1 | -2 | 3
CCn1cc(C(=O)NCc2ccc3c(c2)OCO3)c(=O)c2cc(F)c(N3CCN(C(=O)c4ccco4)CC3)cc21 | 4 | 5 | 53* | 9 | 5
Cc1noc(C)c1NC(=O)N(C)C[C@H]1Oc2ccc(NC(=O)c3ccncc3)cc2C(=O)N([C@H](C)CO)C[C@@H]1C | x | -4 | -3 | 68* | x
C(=Cc1nc2ccccc2o1)c1ccc2c(c1)OCO2 | x | 0 | -1 | x | x
C#CCOCCOCCOCCNc1nc(N2CCN(C(=O)C(Cc3ccc(O)cc3)n3cc(C(N)CC(C)C)nn3)CC2)nc(N2CCN(C(=O)C(Cc3cc4ccccc4[nH]3)n3cc(C(N)Cc4ccc(O)cc4)nn3)CC2)n1 (stereo not drawn) | 2 | x | x | x | 17*
Nc1cc(OC(=O)c2cccs2)nn1S(=O)(=O)c1ccccc1 | 2 | -3 | 0 | -14 | 15*
CCOC(=O)c1[nH]c(C)c(C(=O)OCC)c1C | 2 | -2 | 0 | -10 | 1
COc1ccc(CC(=O)Nc2sc3c(c2C(N)=O)CCCC3)cc1 | 2 | -2 | 1 | -19 | -1
SMILES | PP5 inh | STEP block | LMPTP block | Scp-1 inhibitor | PP1 counter
COC/C=C/C1=CC2=CC(=O)C(C)(OC(=O)c3cnc4ccccc4n3)C(=O)C2=CN1CC1CC1 (stereo not drawn) | 2 | 1 | 3 | -6 | 11
N#CCC(=O)Nc1ccc(C(=O)NCCC(c2ccccc2)c2ccccc2)cc1 | 3 | 0 | 3 | -8 | 16*
CCc1ccc(OCC(=O)NC(NC(=S)Nc2ccccc2)C(Cl)(Cl)Cl)cc1 (stereo not drawn) | 2 | 4 | 1 | -8 | 5
O=C(O)c1ccccc1-c1ccc(/C=c2\sc3nc4cc(Br)cnc4n3c2=O)o1 | 1 | 83* | 70* | 90* | 4
Cc1ccccc1Nc1cc(C)c2c(O)cccc2n1 | 5 | -1 | 67* | -16 | 10
C/[N+]([O-])=C\c1coc2ccccc2c1=O | 3 | -1 | -1 | -8 | 1
Cc1ccc(/C=C(/NC(=O)c2ccccc2)C(=O)NCCc2c[nH]c3ccccc23)o1 | 4 | 2 | -2 | -5 | 1
CN(C)c1ccc(Sc2ccc3nc(N)nc(N)c3c2)cc1 | x | 2 | 51* | x | x
C#CCOCCOCCOCCNc1nc(N2CCN(C(=O)C([C@@H](C)CC)n3cc(C(N)COC(=O)C(F)(F)F)nn3)CC2)nc(N2CCN(C(=O)[C@H](CCCCN)n3cc(C(N)[C@H](C)CC)nn3)CC2)n1 (stereo partly drawn) | 2 | x | x | 3 | 17*
CCC1CCCCN1S(=O)(=O)c1ccc(C(=O)Nc2nnc(C3=COCCO3)o2)cc1 (stereo not drawn) | 2 | 3 | -1 | -8 | 17*
Cc1cccc(OCCCn2c(=O)sc3ccccc32)c1 | 2 | 0 | 3 | -7 | 2
Cc1ccc(S(=O)(=O)/N=C2\C=C(Nc3ccc(O)cc3)C(=O)c3ccccc32)cc1 | x | 4 | 9 | -10 | x
O=c1cc(NS(=O)(=O)c2ccccc2)nc(SCc2ccc(Cl)cc2)[nH]1 | 3 | 1 | -2 | -13 | -2
C/C(=N\Nc1nc(C(C)(C)C)cs1)c1ccccc1 | 3 | 0 | 1 | -4 | 0
O=C(CSc1nc2ccccc2c(=O)n1-c1ccc(F)cc1)Nc1ccc(N2CCOCC2)cc1 | 2 | 2 | 1 | 8 | -3
Cc1ccc(-c2nc(N)s[n+]2-c2ccccc2)cc1 | -1 | 0 | 1 | 88* | -4
Cc1ccc(C2=NN=C(NC(=O)CSc3nc(C)cc(C)n3)SC2)cc1 | 0 | x | x | x | 10
CCCCCC(=O)Nc1cc(S(=O)(=O)O)cc2cc(S(=O)(=O)O)cc(O)c12 | x | 99* | 96* | 102* | x
Cc1ccc(Nc2cc(C)c3c(O)cccc3n2)cc1C | 9 | 5 | 67* | 2 | 10
COC/C=C/C1=CC2=CC(=O)C(C)(OC(=O)c3cnc4ccccc4n3)C(=O)C2=CN1CCCCO (stereo not drawn) | 1 | 3 | 2 | -4 | 3
CN1/C(=C\C=[N+](C)c2ccccc2)C(C)(C)c2ccccc21 | 4 | 0 | -2 | 72* | 0
COC(=O)c1ccc2c(c1)N(Cc1nc(-c3ccc(Cl)cc3)oc1C)C(=O)C1CCCN21 (stereo not drawn) | 2 | 2 | 0 | -17 | 16*
Cc1ccc(C)c(NC(=O)CN(C)C(=O)[C@@H](NC(N)=O)C(C)C)c1 | -2 | -1 | 0 | 6 | 6
Cc1cc(Nc2ccc(Cl)cc2)nc(NCc2ccccc2)n1 | 8 | 7 | 12 | 2 | 17*
Cc1c(C(=O)N2CC3(CC(c4cccc(NC(=O)CC(c5ccccc5)c5ccccc5)c4)=NO3)C[C@@H]2C(N)=O)cc([N+](=O)[O-])cc1[N+](=O)[O-] (stereo partly drawn) | 4 | -3 | 2 | -6 | 16*
CC(C)n1cc(/C=N/Nc2ccc(Cl)c(C(=O)O)c2)c2ccccc21 | 0 | 91* | 54* | x | 2
O=C(COc1ccc(C(=O)c2ccccc2)cc1)NCC1CCCCC1 | 6 | 2 | 0 | -5 | 1
CCOc1c(Br)cc(/C=C2/SC(=O)N(CC(=O)N3CCCC3)C2=O)cc1OC | 2 | -2 | -2 | -4 | 0
